Data reported in ChEMBL document CHEMBL1147951, “Synthesis and antimicrobial activity of symmetrical two-tailed dendritic tricarboxylato amphiphiles” (2007).
≈ marks a conversion by molar mass, not a printed value.

Each compound was assayed on Candida albicans (assay: Antimicrobial activity against Candida albicans by broth microdilution assay).
Type: functional
Outline: (§1)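 Compounds were dissolved in aqueous triethanolamine (stock pH 8–9) and serially diluted twofold in 1/10-strength BHI broth + 0.2% sucrose. Inocula were adjusted with buffered saline gelatin to McFarland No. 1; for A. niger, spores were scraped from PDA. Plates were incubated at 30 °C and turbidity was scored visually on day 4. MIC, run in triplicate, was the lowest concentration giving a prominent visible decrease in turbidity.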
Work on CCCCCCCN(CCCCCCC)C(=O)NC(CCC(=O)O)(CCC(=O)O)CCC(=O)O yielded an MIC of 1600 µM (≈ 779 µg/mL). In the case of CCCCCCCCCCCCCCCCNC(=O)NC(CCC(=O)O)(CCC(=O)O)CCC(=O)O, the MIC was 47 µM (≈ 24.2 µg/mL). Work on CCCCCCCCCCCCC(CCCCCCCCCCCC)NC(=O)NC(CCC(=O)O)(CCC(=O)O)CCC(=O)O yielded an MIC of over 9800 µM. For CCCCCCCCCCCCCCCCCCCCNC(=O)NC(CCC(=O)O)(CCC(=O)O)CCC(=O)O, the MIC was 2700 µM (≈ 1540 µg/mL).

The compounds below were run on Klebsiella pneumoniae (assay: Antimicrobial activity against Klebsiella pneumoniae by broth microdilution assay).
Type: functional
Outline: (§2)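 Strains were E. coli strain C (ATCC 13706) and K. pneumoniae ATCC 4352, grown from a single colony in 1/10-strength BHI broth + 0.2% sucrose and adjusted with buffered saline gelatin to McFarland No. 1. Twofold dilution series of compound in triethanolamine/water used doubled medium and inoculum volumes. Plates were incubated at 37 °C and turbidity was scored visually on day 7. MIC, run in triplicate, was the lowest concentration giving a prominent visible turbidity decrease.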
For CCCCCCCN(CCCCCCC)C(=O)NC(CCC(=O)O)(CCC(=O)O)CCC(=O)O, the MIC was over 1200 µM. For CCCCCCCCCCCCCCCCNC(=O)NC(CCC(=O)O)(CCC(=O)O)CCC(=O)O, the MIC was 280 µM (≈ 144 µg/mL). CCCCCCCCCCCCC(CCCCCCCCCCCC)NC(=O)NC(CCC(=O)O)(CCC(=O)O)CCC(=O)O showed an MIC of over 9800 µM. CCCCCCCCCCCCCCCCCCCCNC(=O)NC(CCC(=O)O)(CCC(=O)O)CCC(=O)O was tested, and the MIC was 250 µM (≈ 143 µg/mL).

These compounds were tested on Aspergillus niger (assay: Antimicrobial activity against Aspergillus niger by broth microdilution assay).
Type: functional
Outline: as §1
With CCCCCCCN(CCCCCCC)C(=O)NC(CCC(=O)O)(CCC(=O)O)CCC(=O)O the MIC was 800 µM (≈ 389 µg/mL). CCCCCCCCCCCCCCCCNC(=O)NC(CCC(=O)O)(CCC(=O)O)CCC(=O)O showed an MIC of 3000 µM (≈ 1540 µg/mL). CCCCCCCCCCCCC(CCCCCCCCCCCC)NC(=O)NC(CCC(=O)O)(CCC(=O)O)CCC(=O)O was tested, and the MIC was 9800 µM (≈ 6280 µg/mL). For CCCCCCCCCCCCCCCCCCCCNC(=O)NC(CCC(=O)O)(CCC(=O)O)CCC(=O)O, the MIC was 680 µM (≈ 388 µg/mL).

These compounds were tested on Escherichia coli (assay: Antimicrobial activity against Escherichia coli by broth microdilution assay).
Type: functional
Outline: as §2
CCCCCCCN(CCCCCCC)C(=O)NC(CCC(=O)O)(CCC(=O)O)CCC(=O)O was tested, and the MIC was 3200 µM (≈ 1560 µg/mL). Work on CCCCCCCCCCCCCCCCNC(=O)NC(CCC(=O)O)(CCC(=O)O)CCC(=O)O yielded an MIC of 140 µM (≈ 72.1 µg/mL). CCCCCCCCCCCCC(CCCCCCCCCCCC)NC(=O)NC(CCC(=O)O)(CCC(=O)O)CCC(=O)O showed an MIC of 2400 µM (≈ 1540 µg/mL). Compound CCCCCCCCCCCCCCCCCCCCNC(=O)NC(CCC(=O)O)(CCC(=O)O)CCC(=O)O has an MIC of 62 µM (≈ 35.4 µg/mL).

The compounds below were run on Staphylococcus aureus (assay: Antimicrobial activity against Staphylococcus aureus by broth microdilution assay).
Type: functional
Outline: (§3)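 Twofold dilution series of amphiphile (dissolved in aqueous triethanolamine, pH 8–9) in 1/10-strength Brain Heart Infusion Broth with 0.2% sucrose. Inoculum from a single-colony broth culture, diluted with buffered saline gelatin to No. 1 McFarland turbidity. Incubated at 30 °C; turbidity scored visually on day 4. MIC = lowest concentration giving a prominent visible decrease in turbidity; triplicate.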
Work on CCCCCCCN(CCCCCCC)C(=O)NC(CCC(=O)O)(CCC(=O)O)CCC(=O)O yielded an MIC of over 13000 µM. For CCCCCCCCCCCCCCCCNC(=O)NC(CCC(=O)O)(CCC(=O)O)CCC(=O)O, the MIC was 760 µM (≈ 391 µg/mL). CCCCCCCCCCCCC(CCCCCCCCCCCC)NC(=O)NC(CCC(=O)O)(CCC(=O)O)CCC(=O)O showed an MIC of over 9800 µM. CCCCCCCCCCCCCCCCCCCCNC(=O)NC(CCC(=O)O)(CCC(=O)O)CCC(=O)O gave an MIC of 1400 µM (≈ 799 µg/mL).

Each compound was assayed on Staphylococcus aureus (assay: Antimicrobial activity against methicillin-resistant Staphylococcus aureus by broth microdilution assay).
Type: functional
Outline: as §3
CCCCCCCN(CCCCCCC)C(=O)NC(CCC(=O)O)(CCC(=O)O)CCC(=O)O showed an MIC of 3200 µM (≈ 1560 µg/mL). CCCCCCCCCCCCCCCCNC(=O)NC(CCC(=O)O)(CCC(=O)O)CCC(=O)O was tested, and the MIC was 6100 µM (≈ 3140 µg/mL). CCCCCCCCCCCCCCCCCCCCNC(=O)NC(CCC(=O)O)(CCC(=O)O)CCC(=O)O showed an MIC of 1400 µM (≈ 799 µg/mL).

What follows are compounds tested on Micrococcus luteus (assay: Antimicrobial activity against Micrococcus luteus by broth microdilution assay).
Type: functional
Outline: as §1
CCCCCCCN(CCCCCCC)C(=O)NC(CCC(=O)O)(CCC(=O)O)CCC(=O)O showed an MIC of 6400 µM (≈ 3110 µg/mL). CCCCCCCCCCCCCCCCNC(=O)NC(CCC(=O)O)(CCC(=O)O)CCC(=O)O gave an MIC of over 12000 µM. With CCCCCCCCCCCCC(CCCCCCCCCCCC)NC(=O)NC(CCC(=O)O)(CCC(=O)O)CCC(=O)O the MIC was over 9800 µM. In the case of CCCCCCCCCCCCCCCCCCCCNC(=O)NC(CCC(=O)O)(CCC(=O)O)CCC(=O)O, the MIC was over 11000 µM.

The compounds below were run on Cryptococcus neoformans (assay: Antimicrobial activity against Cryptococcus neoformans by broth microdilution assay).
Type: functional
Outline: as §1
In the case of CCCCCCCN(CCCCCCC)C(=O)NC(CCC(=O)O)(CCC(=O)O)CCC(=O)O, the MIC was 1200 µM (≈ 584 µg/mL). CCCCCCCCCCCCCCCCNC(=O)NC(CCC(=O)O)(CCC(=O)O)CCC(=O)O showed an MIC of 47 µM (≈ 24.2 µg/mL). With CCCCCCCCCCCCC(CCCCCCCCCCCC)NC(=O)NC(CCC(=O)O)(CCC(=O)O)CCC(=O)O the MIC was 6.9 µM (≈ 4.42 µg/mL). CCCCCCCCCCCCCCCCCCCCNC(=O)NC(CCC(=O)O)(CCC(=O)O)CCC(=O)O was tested, and the MIC was 2700 µM (≈ 1540 µg/mL).

Each compound was assayed on Mycolicibacterium smegmatis (assay: Antimicrobial activity against Mycobacterium smegmatis by broth microdilution assay).
Type: functional
Outline: (§4)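 Strains were L. plantarum ATCC 14917, precultured in TSB, and M. smegmatis ATCC 607, precultured in Middlebrook 7H9. Inocula were diluted with buffered saline gelatin to McFarland No. 1. Twofold dilutions of compound in aqueous triethanolamine were made in 1/10-strength BHI broth + 0.2% sucrose and mixed with an equal volume of inoculum. Plates were incubated at 30 °C and scored visually for turbidity on day 4. MIC was determined in triplicate.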
For CCCCCCCN(CCCCCCC)C(=O)NC(CCC(=O)O)(CCC(=O)O)CCC(=O)O, the MIC was 3200 µM (≈ 1560 µg/mL). CCCCCCCCCCCCCCCCNC(=O)NC(CCC(=O)O)(CCC(=O)O)CCC(=O)O gave an MIC of 140 µM (≈ 72.1 µg/mL). Compound CCCCCCCCCCCCC(CCCCCCCCCCCC)NC(=O)NC(CCC(=O)O)(CCC(=O)O)CCC(=O)O has an MIC of 1200 µM (≈ 769 µg/mL). For CCCCCCCCCCCCCCCCCCCCNC(=O)NC(CCC(=O)O)(CCC(=O)O)CCC(=O)O, the MIC was 62 µM (≈ 35.4 µg/mL).

These compounds were tested on Lactiplantibacillus plantarum (assay: Antimicrobial activity against Lactobacillus plantarum by broth microdilution assay).
Type: functional
Outline: as §4
In the case of CCCCCCCN(CCCCCCC)C(=O)NC(CCC(=O)O)(CCC(=O)O)CCC(=O)O, the MIC was 6400 µM (≈ 3110 µg/mL). CCCCCCCCCCCCCCCCNC(=O)NC(CCC(=O)O)(CCC(=O)O)CCC(=O)O showed an MIC of 6100 µM (≈ 3140 µg/mL). CCCCCCCCCCCCC(CCCCCCCCCCCC)NC(=O)NC(CCC(=O)O)(CCC(=O)O)CCC(=O)O gave an MIC of 9800 µM (≈ 6280 µg/mL). CCCCCCCCCCCCCCCCCCCCNC(=O)NC(CCC(=O)O)(CCC(=O)O)CCC(=O)O showed an MIC of 1400 µM (≈ 799 µg/mL).

What follows are compounds tested on Saccharomyces cerevisiae (assay: Antimicrobial activity against Saccharomyces cerevisiae by broth microdilution assay).
Type: functional
Outline: as §1
Work on CCCCCCCN(CCCCCCC)C(=O)NC(CCC(=O)O)(CCC(=O)O)CCC(=O)O yielded an MIC of 800 µM (≈ 389 µg/mL). With CCCCCCCCCCCCCCCCNC(=O)NC(CCC(=O)O)(CCC(=O)O)CCC(=O)O the MIC was 550 µM (≈ 283 µg/mL). CCCCCCCCCCCCC(CCCCCCCCCCCC)NC(=O)NC(CCC(=O)O)(CCC(=O)O)CCC(=O)O showed an MIC of 610 µM (≈ 391 µg/mL). CCCCCCCCCCCCCCCCCCCCNC(=O)NC(CCC(=O)O)(CCC(=O)O)CCC(=O)O gave an MIC of 120 µM (≈ 68.5 µg/mL).
